Laboratory results taken from ChEMBL document CHEMBL4673284, “Syntheses and anti-HIV and human cluster of differentiation 4 (CD4) down-modulating potencies of pyridine-fused cyclotriazadisulfonamide (CADA) compounds” (Bioorg Med Chem, 2020).

molecular target: T-cell surface glycoprotein CD4 (Homo sapiens, UniProt P01730); assay: Binding affinity to signal peptide of human CD4-YFP expressed in CHO-K1 cells assessed down-modulation of CD4 surface expression incubated for 24 hrs by flow cytometry; assay type: cell-based; conditions: not given
How it was run: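 CHO cells stably expressing human CD4 C-terminally fused to YFP were exposed 24 h at 37 °C to 1:5 serial dilutions, washed, fixed in 1% formaldehyde and analysed by flow cytometry (488 nm laser). YFP MFI, minus non-transfected background, was expressed as % of untreated controls. IC50 is the concentration giving 50% down-modulation. Mean ± SD, n = 3.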

Row | SMILES | IC50
1 | C=C1CN(S(=O)(=O)c2ccc(C)cc2)CCc2cc(OCC3CCCCC3)cc(n2)CCN(S(=O)(=O)c2ccc(C)cc2)C1.Cl | 0.13 µM
2 | C=C1CN(S(=O)(=O)c2ccc(C)cc2)CCc2cc(C)cc(n2)CCN(S(=O)(=O)c2ccc(C)cc2)C1 | 1.67 µM
3 | C=C1CN(S(=O)(=O)c2ccc(C)cc2)CCc2cc(CCC)cc(n2)CCN(S(=O)(=O)c2ccc(C)cc2)C1.Cl | 0.83 µM
4 | C=C1CN(S(=O)(=O)c2ccc(C)cc2)CCc2cc(CC(C)C)cc(n2)CCN(S(=O)(=O)c2ccc(C)cc2)C1.Cl | 0.66 µM
5 | C=C1CN(S(=O)(=O)c2ccc(C)cc2)CCc2cccc(n2)CCN(S(=O)(=O)c2ccc(C)cc2)C1 | 2.81 µM
6 | Br.C=C1CN(S(=O)(=O)c2ccc(C)cc2)CCc2cc(O)cc(n2)CCN(S(=O)(=O)c2ccc(C)cc2)C1 | 9.3 µM
7 | C=C1CN(S(=O)(=O)c2ccc(C)cc2)CCc2cc(OC)cc(n2)CCN(S(=O)(=O)c2ccc(C)cc2)C1.Cl | 1.88 µM
8 | C=C1CN(S(=O)(=O)c2ccc(C)cc2)CCc2cc(OCc3ccccc3)cc(n2)CCN(S(=O)(=O)c2ccc(C)cc2)C1 | 0.42 µM
9 | C=C1CN(S(=O)(=O)c2ccc(C)cc2)CCc2cc(CC)cc(n2)CCN(S(=O)(=O)c2ccc(C)cc2)C1 | 0.86 µM
10 | C=C1CN(S(=O)(=O)c2ccc(C)cc2)CCCN(Cc2ccccc2)CCCN(S(=O)(=O)c2ccc(C)cc2)C1.Cl [CYCLOTRIAZADISULFONAMIDE HYDROCHLORIDE] | 0.33 µM
11 | C=C1CN(S(=O)(=O)c2ccc(C)cc2)CCc2cc(-c3ccccc3)cc(n2)CCN(S(=O)(=O)c2ccc(C)cc2)C1.Cl | 0.74 µM
12 | C=C1CN(S(=O)(=O)c2ccc(N(C)C)cc2)CCc2cc(CC)cc(n2)CCN(S(=O)(=O)c2ccc(N(C)C)cc2)C1 | 0.22 µM
13 | C=C1CN(S(=O)(=O)c2ccc(C)cc2)CCc2cc(C(C)(C)C)cc(n2)CCN(S(=O)(=O)c2ccc(C)cc2)C1.Cl | 0.95 µM
14 | C=C1CN(S(=O)(=O)c2ccc(C)cc2)CCc2cc(OCC)cc(n2)CCN(S(=O)(=O)c2ccc(C)cc2)C1.Cl | 1.5 µM
15 | C=C1CN(S(=O)(=O)c2ccc(C)cc2)CCc2cc(CCCC)cc(n2)CCN(S(=O)(=O)c2ccc(C)cc2)C1 | 0.54 µM

system: not listed separately; assay: Kinetic solubility of the compound in aqueous PBS buffer at H 7.4/2.5% DMSO incubated for 1 hr by nephelometry; assay type: physicochemical; conditions: aqueous PBS buffer with 2.5% DMSO, pH 7.4, read-out: Kinetic_solubility
How it was run: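 Compound from a 20 mM DMSO stock was diluted into PBS pH 7.4 at a constant 2.5% DMSO, then two-fold serially diluted in quadruplicate, with extra intermediate concentrations. Plates were shaken 2 min, held 1 h at 37 °C and shaken 3 min before nephelometry. Blank-subtracted scattering onset defined kinetic solubility.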

Row | SMILES | solubility kinetic at 1 h
16 | C=C1CN(S(=O)(=O)c2ccc(C)cc2)CCc2cc(OCC3CCCCC3)cc(n2)CCN(S(=O)(=O)c2ccc(C)cc2)C1.Cl | 65 µM
17 | C=C1CN(S(=O)(=O)c2ccc(C)cc2)CCc2cc(OC)cc(n2)CCN(S(=O)(=O)c2ccc(C)cc2)C1.Cl | 64 µM
18 | C=C1CN(S(=O)(=O)c2ccc(C)cc2)CCCN(Cc2ccccc2)CCCN(S(=O)(=O)c2ccc(C)cc2)C1.Cl [CYCLOTRIAZADISULFONAMIDE HYDROCHLORIDE] | 43 µM
19 | C=C1CN(S(=O)(=O)c2ccc(C)cc2)CCc2cc(-c3ccccc3)cc(n2)CCN(S(=O)(=O)c2ccc(C)cc2)C1.Cl | 61 µM
20 | C=C1CN(S(=O)(=O)c2ccc(C)cc2)CCc2cc(OCC)cc(n2)CCN(S(=O)(=O)c2ccc(C)cc2)C1.Cl | 54 µM

system: Human immunodeficiency virus 1; assay: Antiviral activity against HIV-1 NL4-3 infected in human MT-4 cells assessed as inhibition of viral replication by measuring inhibition of cell viability preincubated with cells for 15 mins followed by viral infection and measured after 4 days by MTS/PES assay; assay type: functional, organism-based; conditions: Human immunodeficiency virus 1, NL4-3, MT4
How it was run: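 HIV-1 NL4.3 (30 pg/well) was then added at 37 °C. After 4 days, viability was read by MTS/PES (absorbance 490 and 700 nm) and the IC50 for viral replication was calculated. Mean ± SD, n = 2 or 3.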

Row | SMILES | IC50
21 | C=C1CN(S(=O)(=O)c2ccc(C)cc2)CCc2cc(OCC3CCCCC3)cc(n2)CCN(S(=O)(=O)c2ccc(C)cc2)C1.Cl | 0.93 µM
22 | C=C1CN(S(=O)(=O)c2ccc(C)cc2)CCc2cc(C)cc(n2)CCN(S(=O)(=O)c2ccc(C)cc2)C1 | > 50 µM
23 | C=C1CN(S(=O)(=O)c2ccc(C)cc2)CCc2cc(CCC)cc(n2)CCN(S(=O)(=O)c2ccc(C)cc2)C1.Cl | 2.81 µM
24 | C=C1CN(S(=O)(=O)c2ccc(C)cc2)CCc2cc(CC(C)C)cc(n2)CCN(S(=O)(=O)c2ccc(C)cc2)C1.Cl | 2.3 µM
25 | C=C1CN(S(=O)(=O)c2ccc(C)cc2)CCc2cccc(n2)CCN(S(=O)(=O)c2ccc(C)cc2)C1 | > 50 µM
26 | Br.C=C1CN(S(=O)(=O)c2ccc(C)cc2)CCc2cc(O)cc(n2)CCN(S(=O)(=O)c2ccc(C)cc2)C1 | > 50 µM
27 | C=C1CN(S(=O)(=O)c2ccc(C)cc2)CCc2cc(OC)cc(n2)CCN(S(=O)(=O)c2ccc(C)cc2)C1.Cl | 12.6 µM
28 | C=C1CN(S(=O)(=O)c2ccc(C)cc2)CCc2cc(OCc3ccccc3)cc(n2)CCN(S(=O)(=O)c2ccc(C)cc2)C1 | 2.18 µM
29 | C=C1CN(S(=O)(=O)c2ccc(C)cc2)CCc2cc(CC)cc(n2)CCN(S(=O)(=O)c2ccc(C)cc2)C1 | 3.4 µM
30 | C=C1CN(S(=O)(=O)c2ccc(C)cc2)CCCN(Cc2ccccc2)CCCN(S(=O)(=O)c2ccc(C)cc2)C1.Cl [CYCLOTRIAZADISULFONAMIDE HYDROCHLORIDE] | 1.68 µM
31 | C=C1CN(S(=O)(=O)c2ccc(C)cc2)CCc2cc(-c3ccccc3)cc(n2)CCN(S(=O)(=O)c2ccc(C)cc2)C1.Cl | 2.47 µM
32 | C=C1CN(S(=O)(=O)c2ccc(N(C)C)cc2)CCc2cc(CC)cc(n2)CCN(S(=O)(=O)c2ccc(N(C)C)cc2)C1 | 1.1 µM
33 | C=C1CN(S(=O)(=O)c2ccc(C)cc2)CCc2cc(C(C)(C)C)cc(n2)CCN(S(=O)(=O)c2ccc(C)cc2)C1.Cl | 2.7 µM
34 | C=C1CN(S(=O)(=O)c2ccc(C)cc2)CCc2cc(OCC)cc(n2)CCN(S(=O)(=O)c2ccc(C)cc2)C1.Cl | 10.4 µM
35 | C=C1CN(S(=O)(=O)c2ccc(C)cc2)CCc2cc(CCCC)cc(n2)CCN(S(=O)(=O)c2ccc(C)cc2)C1 | 2.41 µM

system: not listed separately; assay: Thermodynamic solubility of the compound in aqueous PBS buffer at pH 7.4 incubated for 72 hrs by shake flask method based UV-Vis absorption spectroscopy; assay type: physicochemical; conditions: read-out: Therm_solubility
How it was run: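 Shake-flask method: 3–5 mg compound in 5 mL PBS pH 7.4 was agitated 72 h, with excess solid checked at 24 and 48 h. The solution was then filtered and the filtrate quantified by UV-Vis standard addition with Beer–Lambert. ε came from five-concentration methanol calibrations at λmax, fitted by linear least squares.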

Row | SMILES | solubility thermodynamic at 72 h
36 | C=C1CN(S(=O)(=O)c2ccc(C)cc2)CCc2cc(CCC)cc(n2)CCN(S(=O)(=O)c2ccc(C)cc2)C1.Cl | 18 µM
37 | C=C1CN(S(=O)(=O)c2ccc(C)cc2)CCc2cc(CC(C)C)cc(n2)CCN(S(=O)(=O)c2ccc(C)cc2)C1.Cl | 29 µM
38 | Br.C=C1CN(S(=O)(=O)c2ccc(C)cc2)CCc2cc(O)cc(n2)CCN(S(=O)(=O)c2ccc(C)cc2)C1 | 27 µM
39 | C=C1CN(S(=O)(=O)c2ccc(C)cc2)CCc2cc(OC)cc(n2)CCN(S(=O)(=O)c2ccc(C)cc2)C1.Cl | 28 µM
40 | C=C1CN(S(=O)(=O)c2ccc(C)cc2)CCCN(Cc2ccccc2)CCCN(S(=O)(=O)c2ccc(C)cc2)C1.Cl [CYCLOTRIAZADISULFONAMIDE HYDROCHLORIDE] | 11 µM
41 | C=C1CN(S(=O)(=O)c2ccc(C)cc2)CCc2cc(C(C)(C)C)cc(n2)CCN(S(=O)(=O)c2ccc(C)cc2)C1.Cl | 20 µM

system: CD4 (surface expression down-modulation); assay: Therapeutic index, ratio of CC50 for human MT-4 cells to IC50 for human CD4-YFP expressed in CHO-K1 cells assessed down-modulation of CD4 surface expression incubated for 24 hrs by flow cytometry; assay type: toxicity, cell-based; conditions: read-out: Ratio CC50/IC50

Row | SMILES | selectivity ratio at 24 h
42 | C=C1CN(S(=O)(=O)c2ccc(C)cc2)CCc2cc(CC(C)C)cc(n2)CCN(S(=O)(=O)c2ccc(C)cc2)C1.Cl | > 100
43 | C=C1CN(S(=O)(=O)c2ccc(C)cc2)CCc2cc(CCCC)cc(n2)CCN(S(=O)(=O)c2ccc(C)cc2)C1 | > 100

system: MT4; assay: Cytotoxicity against human MT-4 cells assessed as inhibition of cell viability incubated for 48 hrs by MTS/PES assay; assay type: cell-based; conditions: mt4, 48 h
How it was run: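 Cytotoxicity: 10^4 MT-4 cells/well in DMEM with 10% FBS and 10 mM HEPES were exposed to compounds 48 h at 37 °C. CC50 was derived from the drop in viability measured by MTS/PES.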

Row | SMILES | CC50
44 | C=C1CN(S(=O)(=O)c2ccc(C)cc2)CCc2cc(OCC3CCCCC3)cc(n2)CCN(S(=O)(=O)c2ccc(C)cc2)C1.Cl | > 100 µM
45 | C=C1CN(S(=O)(=O)c2ccc(C)cc2)CCc2cc(C)cc(n2)CCN(S(=O)(=O)c2ccc(C)cc2)C1 | > 100 µM
46 | C=C1CN(S(=O)(=O)c2ccc(C)cc2)CCc2cc(CCC)cc(n2)CCN(S(=O)(=O)c2ccc(C)cc2)C1.Cl | > 100 µM
47 | C=C1CN(S(=O)(=O)c2ccc(C)cc2)CCc2cc(CC(C)C)cc(n2)CCN(S(=O)(=O)c2ccc(C)cc2)C1.Cl | 87.9 µM
48 | C=C1CN(S(=O)(=O)c2ccc(C)cc2)CCc2cccc(n2)CCN(S(=O)(=O)c2ccc(C)cc2)C1 | > 100 µM
49 | Br.C=C1CN(S(=O)(=O)c2ccc(C)cc2)CCc2cc(O)cc(n2)CCN(S(=O)(=O)c2ccc(C)cc2)C1 | > 100 µM
50 | C=C1CN(S(=O)(=O)c2ccc(C)cc2)CCc2cc(OC)cc(n2)CCN(S(=O)(=O)c2ccc(C)cc2)C1.Cl | > 100 µM
51 | C=C1CN(S(=O)(=O)c2ccc(C)cc2)CCc2cc(OCc3ccccc3)cc(n2)CCN(S(=O)(=O)c2ccc(C)cc2)C1 | > 100 µM
52 | C=C1CN(S(=O)(=O)c2ccc(C)cc2)CCc2cc(CC)cc(n2)CCN(S(=O)(=O)c2ccc(C)cc2)C1 | > 100 µM
53 | C=C1CN(S(=O)(=O)c2ccc(C)cc2)CCCN(Cc2ccccc2)CCCN(S(=O)(=O)c2ccc(C)cc2)C1.Cl [CYCLOTRIAZADISULFONAMIDE HYDROCHLORIDE] | > 100 µM
54 | C=C1CN(S(=O)(=O)c2ccc(C)cc2)CCc2cc(-c3ccccc3)cc(n2)CCN(S(=O)(=O)c2ccc(C)cc2)C1.Cl | > 100 µM
55 | C=C1CN(S(=O)(=O)c2ccc(N(C)C)cc2)CCc2cc(CC)cc(n2)CCN(S(=O)(=O)c2ccc(N(C)C)cc2)C1 | > 100 µM
56 | C=C1CN(S(=O)(=O)c2ccc(C)cc2)CCc2cc(C(C)(C)C)cc(n2)CCN(S(=O)(=O)c2ccc(C)cc2)C1.Cl | > 100 µM
57 | C=C1CN(S(=O)(=O)c2ccc(C)cc2)CCc2cc(OCC)cc(n2)CCN(S(=O)(=O)c2ccc(C)cc2)C1.Cl | > 100 µM
58 | C=C1CN(S(=O)(=O)c2ccc(C)cc2)CCc2cc(CCCC)cc(n2)CCN(S(=O)(=O)c2ccc(C)cc2)C1 | 65.8 µM
